Experimental data taken from ChEMBL document CHEMBL1125014, “Synthesis and structure-activity relationships of new 9-N-alkyl derivatives of 9(S)-erythromycylamine” (1990).
Values after ≈ are worked out from the molar mass of the structure shown.

Legend:
Haemophilus influenzae [1] = assay: MIC value was measured against haemophilus influenzae CL; assay type: functional
[2] = tested on: Staphylococcus epidermidis; assay: MIC value was measured against staphylococcus epidermidis 222; assay type: functional
In short: (§1)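 Susceptibility determined by standard agar-dilution method against a panel of bacterial strains.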

Streptococcus pneumoniae [3] = assay: MIC value was measured against streptococcus pneumoniae park1; assay type: functional; in short: as §1
Staphylococcus aureus [4] = assay: MIC value measured against staphylococcus aureus X1; assay type: functional
Enterococcus faecalis = assay: MIC value was measured against streptococcus faecalis X66; assay type: functional; in short: as §1
Streptococcus pyogenes [5] = assay: MIC value measured against streptococcus pyogenes C203; assay type: functional
Haemophilus influenzae [6] = assay: MIC value was measured against haemophilus influenzae.; assay type: functional; in short: as §1
Staphylococcus aureus [7] = assay: Effective dose against mice infected with Staphylococcus aureus after peroral administration (in vivo); assay type: functional; conditions: in Mus musculus, po
Streptococcus pneumoniae [8] = assay: Effective dose against mice infected with streptococcus pneumoniae after peroral administration (in vivo); assay type: functional; conditions: in Mus musculus, po
Streptococcus pyogenes [9] = assay: Effective dose against mice infected with streptococcus pyogenes after peroral administration (in vivo); assay type: functional; conditions: in Mus musculus, po
Streptococcus pneumoniae [10] = assay: MIC value measured against streptococcus pneumoniae Park1; assay type: functional
[11] = tested on: Staphylococcus epidermidis; assay: MIC value was measured against staphylococcus epidermidis.; assay type: functional; in short: as §1
Mus musculus [12] = assay: ED50 value was measured against staphylococcus aureus after po administration in mice in vivo, in experiment 3); assay type: functional
In short: (§2)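 Infected mice were dosed orally or subcutaneously at 1 and 5 h postinfection, 0.25 mL of antibiotic solution in 10% aqueous ethanol per dose. Tartaric acid was added where needed for solubility. Several dose concentrations were tested to give the ED50.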

Mus musculus [13] = assay: ED50 value was measured against staphylococcus aureus after sc administration in mice in vivo, in experiment 3); assay type: functional; in short: as §2
Mus musculus [14] = assay: ED50 value was measured against streptococcus pneumoniae after po administration in mice in vivo, in experiment 3); assay type: functional; in short: as §2
Mus musculus [15] = assay: ED50 value was measured against streptococcus pneumoniae after sc administration in mice in vivo, in experiment 3); assay type: functional; in short: as §2
Mus musculus [16] = assay: ED50 value was measured against streptococcus pyogenes after po administration in mice (in vivo, in experiment 3); assay type: functional; in short: as §2
Mus musculus [17] = assay: ED50 value was measured against streptococcus pyogenes after sc administration in mice in vivo, in experiment 3); assay type: functional; in short: as §2
[18] = tested on: Staphylococcus epidermidis; assay: microbe, parasite or virus in culture; assay type: functional
Mus musculus [19] = assay: ED50 value was measured against staphylococcus aureus after po administration in mice (in vivo, in experiment 2); assay type: functional; in short: as §2
Mus musculus [20] = assay: ED50 value was measured against staphylococcus aureus after sc administration in mice (in vivo, in experiment 2); assay type: functional; in short: as §2
Mus musculus [21] = assay: ED50 value was measured against streptococcus pneumoniae after po administration in mice (in vivo, in experiment 2); assay type: functional; in short: as §2
Mus musculus [22] = assay: ED50 value was measured against streptococcus pneumoniae after sc administration in mice (in vivo, in experiment 2); assay type: functional; in short: as §2
Mus musculus [23] = assay: ED50 value was measured against streptococcus pyogenes after po administration in mice (in vivo, in experiment 2); assay type: functional; in short: as §2
Mus musculus [24] = assay: ED50 value was measured against streptococcus pyogenes after sc administration in mice (in vivo, in experiment 2); assay type: functional; in short: as §2
Mus musculus [25] = assay: ED50 value was measured against staphylococcus aureus after sc administration in mice (in vivo, in experiment 1); assay type: functional; in short: as §2
Mus musculus [26] = assay: ED50 value was measured against staphylococcus aureus infection in mice (in vivo, in experiment 1); assay type: functional; in short: as §2
Mus musculus [27] = assay: ED50 value was measured against streptococcus pneumoniae after po administration in mice (in vivo, in experiment 1); assay type: functional; in short: as §2
Mus musculus [28] = assay: ED50 value was measured against streptococcus pneumoniae after sc administration in mice (in vivo, in experiment 1); assay type: functional; in short: as §2
Mus musculus [29] = assay: ED50 value was measured against streptococcus pyogenes after po administration in mice (in vivo, in experiment 1); assay type: functional; in short: as §2
Mus musculus [30] = assay: ED50 value was measured against streptococcus pyogenes after sc administration in mice (in vivo, in experiment 1); assay type: functional; in short: as §2
Mus musculus [31] = assay: ED50 value was measured against staphylococcus aureus after po administration in mice (in vivo, in experiment 3); assay type: functional; in short: as §2
Mus musculus [32] = assay: ED50 value was measured against staphylococcus aureus after sc administration in mice (in vivo, in experiment 3); assay type: functional; in short: as §2
Mus musculus [33] = assay: ED50 value was measured against streptococcus pneumoniae after po administration in mice (in vivo, in experiment 3); assay type: functional; in short: as §2
Mus musculus [34] = assay: ED50 value was measured against streptococcus pneumoniae after sc administration in mice (in vivo, in experiment 3); assay type: functional; in short: as §2
Mus musculus [35] = assay: ED50 value was measured against streptococcus pyogenes after sc administration in mice (in vivo, in experiment 3); assay type: functional; in short: as §2
Streptococcus pneumoniae [36] = assay: MIC value was measured against streptococcus pneumoniae park1

Row | SMILES | MIC (Haemophilus influenzae [1]) [µg/mL] | MIC (Streptococcus pneumoniae [3]) [µg/mL] | MIC (Staphylococcus aureus [4]) [µg/mL] | MIC (Enterococcus faecalis) [µg/mL] | MIC (Streptococcus pyogenes [5]) [µg/mL] | MIC (Haemophilus influenzae [6]) [µg/mL] | ED50 (Staphylococcus aureus [7]) [mg/kg] | ED50 (Streptococcus pneumoniae [8]) [mg/kg] | ED50 (Streptococcus pyogenes [9]) [mg/kg] | MIC (Streptococcus pneumoniae [10]) [µg/mL] | MIC [18] [µg/mL] | other results
1 | CCCN1C(C)O[C@@H]2[C@@H](C)[C@@H]1[C@H](C)C[C@@](C)(O)[C@H](OC1OC(C)CC(N(C)C)C1O)[C@@H](C)[C@H](OC1CC(C)(OC)C(O)C(C)O1)[C@@H](C)C(=O)O[C@H](CC)[C@@]2(C)O (some centres undefined) | 1 (≈ 1.25 µM) | 0.015 (≈ 0.0187 µM) | 1 (≈ 1.25 µM) | 0.25 (≈ 0.311 µM) | 0.06 (≈ 0.0747 µM) | – | – | – | – | – | – | MIC [2]: 0.25 µg/mL (≈ 0.311 µM)
2 | CCC(CC)CN[C@@H]1[C@H](C)[C@@H](O)[C@](C)(O)[C@@H](CC)OC(=O)[C@H](C)[C@@H](OC2CC(C)(OC)C(O)C(C)O2)[C@H](C)[C@@H](OC2OC(C)CC(N(C)C)C2O)[C@](C)(O)C[C@H]1C (some centres undefined) | 2 (≈ 2.44 µM) | – | 0.5 (≈ 0.61 µM) | – | 0.015 (≈ 0.0183 µM) | 2 (≈ 2.44 µM) | 22 | 17 | 10 | 0.015 (≈ 0.0183 µM) | – | MIC [11]: 0.5 µg/mL (≈ 0.61 µM)
3 | CC[C@H]1OC(=O)[C@H](C)[C@@H](OC2CC(C)(OC)C(O)C(C)O2)[C@H](C)[C@@H](OC2OC(C)CC(N(C)C)C2O)[C@](C)(O)C[C@@H](C)[C@@H]2NC(COCCOC)O[C@H]([C@H]2C)[C@]1(C)O (some centres undefined) | 2 (≈ 2.39 µM) | 0.06 (≈ 0.0718 µM) | 0.5 (≈ 0.599 µM) | 0.25 (≈ 0.299 µM) | 0.12 (≈ 0.144 µM) | – | > 50 | 32 | 43 | – | 0.5 (≈ 0.599 µM) | ED50 (Mus musculus [12]): 27 mg/kg; ED50 (Mus musculus [13]): 1 mg/kg; ED50 (Mus musculus [14]): 23 mg/kg; ED50 (Mus musculus [15]): < 0.6 mg/kg; ED50 (Mus musculus [16]): 34 mg/kg; ED50 (Mus musculus [17]): 0.6 mg/kg
4 | CC[C@H]1OC(=O)[C@H](C)[C@@H](OC2CC(C)(OC)C(O)C(C)O2)[C@H](C)[C@@H](OC2OC(C)CC(N(C)C)C2O)[C@](C)(O)C[C@@H](C)[C@H](NCCCOC)[C@H](C)[C@@H](O)[C@]1(C)O (some centres undefined) | 0.5 (≈ 0.62 µM) | – | 0.5 (≈ 0.62 µM) | – | 0.06 (≈ 0.0743 µM) | 0.5 (≈ 0.62 µM) | 16 | 16 | 14 | 0.03 (≈ 0.0372 µM) | 0.5 (≈ 0.62 µM) | ED50 (Mus musculus [19]): 36 mg/kg; ED50 (Mus musculus [20]): 3.7 mg/kg; ED50 (Mus musculus [21]): 17 mg/kg; ED50 (Mus musculus [22]): 8.3 mg/kg; ED50 (Mus musculus [23]): 19 mg/kg; ED50 (Mus musculus [24]): 2.1 mg/kg
5 | CC[C@H]1OC(=O)[C@H](C)[C@@H](OC2CC(C)(OC)C(O)C(C)O2)[C@H](C)[C@@H](OC2OC(C)CC(N(C)C)C2O)[C@](C)(O)C[C@@H](C)[C@H](NCCOCCOC)[C@H](C)[C@@H](O)[C@]1(C)O (some centres undefined) | 2 (≈ 2.39 µM) | – | 1 (≈ 1.19 µM) | – | 0.12 (≈ 0.143 µM) | 2 (≈ 2.39 µM) | 22 | 23 | 27 | 0.015 (≈ 0.0179 µM) | 1 (≈ 1.19 µM) | ED50 (Mus musculus [25]): 3.8 mg/kg; ED50 (Mus musculus [26]): 78 mg/kg; ED50 (Mus musculus [27]): 43 mg/kg; ED50 (Mus musculus [28]): 1.4 mg/kg; ED50 (Mus musculus [29]): 37 mg/kg; ED50 (Mus musculus [30]): 5.3 mg/kg
6 | CCC1N[C@@H]2[C@H](C)[C@@H](O1)[C@](C)(O)[C@@H](CC)OC(=O)[C@H](C)[C@@H](OC1CC(C)(OC)C(O)C(C)O1)[C@H](C)[C@@H](OC1OC(C)CC(N(C)C)C1O)[C@](C)(O)C[C@H]2C (some centres undefined) | 8 (≈ 10.3 µM) | 0.12 (≈ 0.155 µM) | 0.5 (≈ 0.645 µM) | 0.5 (≈ 0.645 µM) | 0.12 (≈ 0.155 µM) | – | 34 | 30 | 35 | – | 0.5 (≈ 0.645 µM) | ED50 (Mus musculus [31]): 20 mg/kg; ED50 (Mus musculus [32]): 0.8 mg/kg; ED50 (Mus musculus [33]): 17 mg/kg; ED50 (Mus musculus [34]): < 0.6 mg/kg; ED50 (Mus musculus [16]): 19 mg/kg; ED50 (Mus musculus [35]): < 0.6 mg/kg
7 | CC[C@H]1OC(=O)[C@H](C)[C@@H](OC2CC(C)(OC)C(O)C(C)O2)[C@H](C)[C@@H](OC2OC(C)CC(N(C)C)C2O)[C@](C)(O)C[C@@H](C)[C@H](NCC2CC=CCC2)[C@H](C)[C@@H](O)[C@]1(C)O (some centres undefined) | 4 (≈ 4.82 µM) | – | 1 (≈ 1.21 µM) | 0.25 (≈ 0.302 µM) | 0.06 (≈ 0.0724 µM) | – | 20 | 9 | 15 | – | 0.25 (≈ 0.302 µM) | MIC (Streptococcus pneumoniae [36]): 0.008 µg/mL (≈ 0.00965 µM)
